Test results: ChEMBL document CHEMBL1177714, “Online fluorescence enhancement assay for the acetylcholine binding protein with parallel mass spectrometric identification” (J Med Chem, 2010)

assay: Displacement of radioligand from AChBp by scintillation counting
Outline: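 Lymnaea stagnalis AChBP (Ls-AChBP), expressed from baculovirus in Sf9 insect cells and purified from medium, 1.3 ng per well. Buffer (final): 1.4 mM KH2PO4, 4.3 mM Na2HPO4, 137.0 mM NaCl, 2.7 mM KCl, 20 mM Tris, 4% DMSO, 0.05% Tween 20, pH 7.4. Incubation was 60 min, then 3 h in the dark, with label-bead complexes counted. Full IC50 curves (n=3) were converted to pKi by Cheng-Prusoff.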

Going from `Oc1ccc(/C=C2\CCCN=C2c2cccnc2)cc1` to `Clc1ccc(/C=C2\CCCN=C2c2cccnc2)cc1`, the pKi falls from 8.55 to 6.87.

Going from `CC(=O)Nc1ccc(/C=C2\CCCN=C2c2cccnc2)cc1` to `C(=C1/CCCN=C1c1cccnc1)/c1ccccc1` [3-BENZYLIDENEANABASEINE], the pKi falls from 7.38 to 7.13.

Going from `CCN(CC)c1ccc(/C=C2\CCCN=C2c2cccnc2)c(O)c1` to `COc1ccc(/C=C2\CCCN=C2c2cccnc2)cc1O`, the pKi rises from 7.59 to 8.46.

First: Br.NCCCCC(=O)c1cccnc1
Second: O=[N+]([O-])c1cccc(/C=C2\CCCN=C2c2cccnc2)c1
The pKi of the first is lower: 6.09 for the first, 6.29 for the second.

Going from `COc1cc(/C=C2\CCCN=C2c2cccnc2)ccc1O` to `C(=C1/CCCN=C1c1cccnc1)/c1cc2ccccc2[nH]1`, the pKi rises from 7.09 to 8.71.

`C(=C1/CCCN=C1c1cccnc1)/c1coc2ccccc12` showed a pKi of 7.
